Source: PubChem (several laboratories)
In the library only some 2.7% were active in any assay of this set; here they are far more common.
Rpn11 block – Rpn11 (PSMD14) deubiquitinase inhibitors, primary screen, biochemical, fluorescence polarization, uHTS. inhibition, % at 20 µM. 26S proteasome non-ATPase regulatory subunit 14 (Homo sapiens), O00487. 0.59% of 360,000 active. human 26S proteasome, Ub4-pepOG fluorescence polarization; 20S core pre-blocked with epoxomicin;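 active means inhibition at 20 µM, scaled to each plate's controls, above about 33%, limit read from the data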
PP1 counter – PP1-alpha phosphatase inhibitors, primary screen, counter-screen for PP5 inhibitor project, biochemical, fluorescence, OMFP substrate, single point; Serine/threonine-protein phosphatase PP1-alpha catalytic subunit (Homo sapiens), P62136; purified PP1alpha; inhibition, % at 6.7 µM; 0.9% of 320,000 active; AID 2235, 2010;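 active means inhibition above the mean inhibition of all tested compounds plus 3 SD, computed separately for each screening campaign, cut at about 15% in these data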
TPT1 inhibitor – Candida albicans TPT1 enzyme inhibitors, primary screen, biochemical, fluorescence polarization. tRNA 2'-phosphotransferase TPT1 (Candida albicans SC5314). recombinant caTPT1, FP RNA substrate dephosphorylation. inhibition, % at 5 µM. 0.81% of 300,000 active. AID 1962, 2009;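 active means inhibition above the mean of all tested compounds plus 3 SD, set per screening campaign, cut at about 24% in these data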
CSN deneddyl inh – inhibitors of CSN-mediated cullin deneddylation, primary screen, biochemical, fluorescence polarization, uHTS. Purified CSN, SCF-Nedd8-OG deneddylation. inhibition, % at 12.5 µM. 0.38% of 360,000 active. AID 651999, 2013;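 active means pattern-corrected inhibition above about 35%, with an unprinted fluorescence ratio check between 0.5 and 1.5, limit read from the data, passing the limit was not always enough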
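Assay system: Purified human Csn5 enzyme expressed in HEK293T cells | Amount: Enzyme 0.24 nM | Measured by: Fluorescence polarization readout | Medium: Tris/NaCl/DTT buffer, pH 7.5 | Compound dosing: One concentration, 12.5 µM, 0.25% DMSO | Times: 90 min incubation of compound, enzyme and substrate at room temperature | Control set: no-enzyme wells high, enzyme-with-substrate wells low | Read-out: % inhibition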
NadD inh – inhibitors of S. aureus NadD, primary screen, biochemical, colorimetric, uHTS; Nicotinate-nucleotide adenylyltransferase NadD (Staphylococcus aureus N315); purified NadD enzyme, colorimetric absorbance read-out; inhibition, % at 20 µM; 0.78% of 360,000 active; in the data active means inhibition above about 26%
HNF4A DNA FP – change in binding of human HNF4A to DNA, primary screen, biochemical, fluorescence polarization, FITC-DNA. Hepatocyte nuclear factor 4-alpha (Homo sapiens), P41235. 1 h. activity change, % at 10 µM. 0.3% of 360,000 active. AID 1224865, 2016; in the data active means activity change above about 30%, passing the limit was not always enough
Target sequence (P41235 whole entry, looked up): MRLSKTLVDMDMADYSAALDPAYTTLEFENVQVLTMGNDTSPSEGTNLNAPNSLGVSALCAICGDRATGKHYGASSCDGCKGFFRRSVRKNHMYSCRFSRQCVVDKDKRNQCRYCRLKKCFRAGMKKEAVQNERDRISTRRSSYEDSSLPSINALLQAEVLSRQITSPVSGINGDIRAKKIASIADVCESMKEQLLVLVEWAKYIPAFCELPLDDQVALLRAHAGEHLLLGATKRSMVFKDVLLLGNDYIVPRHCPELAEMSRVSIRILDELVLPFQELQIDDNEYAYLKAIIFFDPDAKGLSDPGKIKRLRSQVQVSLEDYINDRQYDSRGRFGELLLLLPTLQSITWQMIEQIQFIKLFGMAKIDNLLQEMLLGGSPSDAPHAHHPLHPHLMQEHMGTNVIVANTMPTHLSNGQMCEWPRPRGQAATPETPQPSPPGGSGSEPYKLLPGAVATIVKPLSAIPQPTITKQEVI
NadD conf – inhibitors of S. aureus NadD, confirmation, biochemical, colorimetric, single concentration | shares compounds with NadD inh | purified S. aureus NadD, colorimetric enzyme assay | inhibition, % at 20 µM | 13% of 2,000 active | AID 624309, 2012; in the data active means inhibition mostly above about 42%, no sharp cut-off; inactive means mostly below about 42%
Hits are given with their value; – = inactive; · = no result given.

SMILES	Rpn11 block	PP1 counter	TPT1 inhibitor	CSN deneddyl inh	NadD inh	HNF4A DNA FP	NadD conf
O=C(NCc1ccc(/C=N\NC(=O)C(=O)Nc2ccccc2Br)o1)C(=O)Nc1ccccc1	–	–	–	–	35.7	–	–
CCCCC(CC)C(=O)Nc1cc(C(=O)NCCC)ccc1N1CCC2(CC1)CC(c1cccc(Br)c1)=NO2 (centres undefined)	–	–	–	–	30.6	–	–
Cc1cc2[nH]c(=O)c(=O)[nH]c2cc1S(=O)(=O)N1CCN(c2cccc(C(F)(F)F)c2)CC1	–	–	–	–	30.9	–	49.8
COCCn1cnnc1SCC(=O)Nc1sc2c(c1C#N)CCC2	–	–	·	–	–	–	·
Cc1nc(SCC(=O)c2cc3ccccc3oc2=O)c(C#N)c(-c2cccs2)c1C(=O)Nc1ccccc1	–	–	–	–	32.5	–	–
Cc1ccc(OCCC(=O)OCC(=O)c2c(N)n(C)c(=O)n(C)c2=O)cc1	–	–	–	–	–	–	·
CCc1cc(=O)oc2cc(C)c(CN3CCCCC3)c(O)c12	–	–	–	–	–	–	·
Cc1nc2ccc(NC(=O)c3ccc(Cl)c(NC(=O)c4cccs4)c3)cc2s1	–	–	–	–	28	–	–
Cc1nc(Nc2ccc(Cl)c(Cl)c2)sc1C(/C=C/c1ccc2c(c1)OCO2)=NNc1ccc([N+](=O)[O-])cc1[N+](=O)[O-]	–	·	·	–	48	–	–
O=C(COc1ccccc1)NCC(=O)N/N=C/c1cc(Br)ccc1OCc1ccccc1	–	–	–	–	–	–	·
Cc1ccc(NC(=O)CNC(=O)c2ccco2)c(Cl)c1	–	–	–	–	–	–	·
CN(Cc1ccccc1F)C(=O)CN1c2cccc3cccc(c23)S1(=O)=O	–	–	–	–	–	–	·
CCOC(=O)c1cnc(-n2nc(C)cc2C)nc1NNc1nc(-c2ccccc2)cc(-c2ccccc2)n1	–	–	–	–	34.9	–	–
Cc1ccc(-c2nnc(SCC(=O)N/N=C/c3c(C)nn(-c4ccccc4)c3C)n2-c2ccc(C)cc2)cc1	–	–	–	–	30.1	–	–
CC(C)Nc1ncnc2c1ncn2[C@H]1CN(Cc2ccccc2)C[C@@H](CO)O1	–	·	·	–	–	–	·
COc1cc2c(C#N)c(N3CCc4ccccc4C3)nc(N)c2c(N)n1	–	–	–	–	42	–	–
COc1ccc2cc(-c3cc(C(=O)OCC(=O)Nc4c(C)n(C)n(-c5ccccc5)c4=O)c4ccccc4n3)ccc2c1	–	·	·	–	40	–	–
Cc1cc(SCC(=O)O)nc2ccccc12	–	–	–	–	–	–	·
COc1ccc(CCNC(=O)Nc2nc(C(N)C3CCCCC3)cs2)cc1OC (centres undefined)	–	·	·	–	–	–	·
CCCN(CCC)S(=O)(=O)c1ccc(C(=O)Nc2nnc(-c3cc(OC)cc(OC)c3)o2)cc1	–	–	–	–	58	–	–
COc1ccccc1-c1nnc(NC(=O)c2ccc(S(=O)(=O)N(C)C)cc2)o1	–	–	–	–	–	–	·
O=c1cc(-c2ccc(OCc3ccccc3)cc2)oc2cc(OCc3ccccc3)cc(OCc3ccccc3)c12	–	·	·	–	42	–	–
NC(=O)[C@H]1CC2(CC(c3cccc(NC(=O)COc4ccc(Cl)cc4)c3)=NO2)CN1C(=O)C(c1ccccc1)c1ccccc1 (some centres undefined)	–	16.5	–	–	32.9	–	–
CC1(C)CC(NC(=O)c2ccccc2NS(=O)(=O)c2ccc(Br)cc2)CC(C)(C)N1	–	·	·	–	–	–	·
CN(C1CCCCC1)S(=O)(=O)c1cc2c(cc1Cl)NC(=O)CO2	–	–	–	–	–	–	·
SMILES	Rpn11 block	PP1 counter	TPT1 inhibitor	CSN deneddyl inh	NadD inh	HNF4A DNA FP	NadD conf
Cc1ccc(CNC(=O)c2ccc(N3CCC4(CC3)CC(c3cccc(Br)c3)=NO4)c(NC(=O)c3ccc(Cl)c([N+](=O)[O-])c3)c2)cc1	–	·	·	–	33.7	–	–
CCn1cc(CN2CCC(C(=O)Nc3ccc(Oc4ccccc4F)cc3)CC2)cn1	–	·	·	–	–	–	·
CN1c2ccccc2SC2C(c3ccccc3)=NOC21 (centres undefined)	–	·	·	–	–	–	·
O=C(NCCCn1cccn1)c1cc(COc2ccccc2)on1	–	·	·	–	–	–	·
COc1ccc(CCn2c(=N)c(S(=O)(=O)c3ccc(Cl)cc3)cc3c(=O)n4ccccc4nc32)cc1	–	–	–	–	30	–	–
CCCCN(C(=O)C1=CC=CN2CCS(=O)(=O)N=C12)c1ccccc1	–	·	·	–	–	–	·
CCOC(=O)c1sc2nc(-c3ccco3)c3c(c2c1N)CC(C)(C)OC3	–	–	–	–	32	–	–
COc1ccc(Nc2nc(-c3ccc(OC)cc3)cs2)cc1	–	–	–	–	–	–	·
COC(=O)c1ccc(/C=C/C(=O)c2ccc(OC)c(OC)c2)cc1	–	–	–	–	–	–	·
CC1(C)Cc2c(C#N)c(SCCC#N)nc(N3CCOCC3)c2CO1	–	·	·	–	–	–	·
CCOC(=O)C1=C(N)n2c(s/c(=C/c3ccco3)c2=O)=C(C(=O)OC)C1c1ccco1 (centres undefined)	–	–	–	–	31	–	–
Cc1cc(C)n(-c2ccc(C(=O)N3CCN(S(=O)(=O)c4ccc(Cl)cc4)CC3)cc2)n1	–	–	·	–	–	–	·
CC(C)(C)S(=O)N1Cc2cc(C(=O)NCc3ccc4c(c3)OCO4)nc(-c3cccc(-c4cc5ccccc5o4)c3)c2[C@@H]1CCO (some centres undefined)	–	·	·	–	33	–	–
COc1ccc(-c2nc(=S)c3c([nH]2)Oc2ccc(C)cc2C3)cc1O	–	–	–	–	30.2	–	–
Cc1nn(-c2ccccc2)c(N2CCCC2)c1/C=N/Nc1ccc(S(=O)(=O)Nc2ccccc2)cc1[N+](=O)[O-]	–	–	–	–	47	–	–
CN(C)c1ccnc2c[cH-]cc12.[Fe].c1ccc(-[c-]2[c-](-c3ccccc3)[c-](-c3ccccc3)[c-](-c3ccccc3)[c-]2-c2ccccc2)cc1 (centres undefined)	–	–	–	–	29	–	–
